# Compound activity from PubChem.
# This is a sample that favours compounds with a hit; in the whole collection about 7.2% have one here.
# M1 antag = antagonists of rat M1 muscarinic receptor; Muscarinic acetylcholine receptor M1 (Rattus norvegicus), P08482; CHO-M1 cells, Fluo-4 calcium, ACh EC80 antagonist mode; hits give low values; B-score at 10 µM; 3.4% of 64,000 active;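 active = calcium fluorescence response, raw or row-and-column corrected B-score, differing from the plate sample mean either way at a set confidence level, mostly lower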
# BAP1 inh = inhibitors of BAP1 deubiquitinase, primary screen, biochemical, Ub-AMC fluorescence, kinetic | recombinant BAP1, Ub-AMC hydrolysis fluorescence kinetic; hits give low values | Ubiquitin carboxyl-terminal hydrolase BAP1 (Homo sapiens), Q92560 | 0.48% of 72,000 active | calls only at 20 µM;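 active = activity remaining at or below 50% of control, provided the compound also passes the data quality filters; inactive = the rest, including low values that fail the filters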;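 also: 100% = DMSO wells rate and 0% = substrate alone blank rate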
# DAT uptake mod = changed hDAT dopamine uptake under cocaine IC80, either direction, primary screen, cocaine antagonist project, cell-based, LLC-PK1 hDAT, [14C]-dopamine uptake, MLSMR; B-score at 10 µM; Sodium-dependent dopamine transporter (Homo sapiens), Q01959; LLC-PK1 hDAT cells, [14C]-dopamine uptake with cocaine IC80; actives deviate in either direction; 1.3% of 110,000 active;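 active = Z score or B-score, a plate-position-corrected score, falls beyond the plate's 99.7% confidence bounds, in either direction; inactive = both scores lie inside the 99.7% bounds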;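 also: scored against the spread of the other compound wells on the same plate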
# Target sequence (Q01959 whole entry, looked up): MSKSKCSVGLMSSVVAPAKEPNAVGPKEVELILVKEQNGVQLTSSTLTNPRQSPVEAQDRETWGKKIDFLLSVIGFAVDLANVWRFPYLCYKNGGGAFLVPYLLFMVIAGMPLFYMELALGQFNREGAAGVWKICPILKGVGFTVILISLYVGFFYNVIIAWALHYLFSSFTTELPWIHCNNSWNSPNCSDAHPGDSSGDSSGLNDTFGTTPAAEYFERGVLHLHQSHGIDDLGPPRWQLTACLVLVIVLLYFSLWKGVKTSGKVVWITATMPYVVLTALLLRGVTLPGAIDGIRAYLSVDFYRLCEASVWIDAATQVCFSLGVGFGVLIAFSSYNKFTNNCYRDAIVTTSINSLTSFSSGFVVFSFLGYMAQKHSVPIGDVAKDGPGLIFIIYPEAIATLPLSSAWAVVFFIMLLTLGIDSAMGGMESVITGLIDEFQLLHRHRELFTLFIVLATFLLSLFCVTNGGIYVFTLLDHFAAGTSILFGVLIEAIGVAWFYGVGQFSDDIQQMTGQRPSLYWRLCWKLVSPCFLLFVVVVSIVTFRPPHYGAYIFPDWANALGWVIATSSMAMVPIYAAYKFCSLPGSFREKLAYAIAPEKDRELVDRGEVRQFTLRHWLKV
# M1 ag = M1 muscarinic receptor agonists, primary screen, CHO-M1 cells, Fluo-4 calcium, agonist mode | Muscarinic acetylcholine receptor M1 | AID 626, 2007 | 3% of 64,000 active | B-score at 10 µM | Fluo-4 calcium fluorescence; hits give high values;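 active = fluorescence rise, raw or as B-score row- and column-corrected plate score, outside the 99.7% band of its plate's samples, either direction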
# HEK293 NFkB inh = inhibitors of PMA/ionomycin-induced NF-kB reporter, primary screen, antigen receptor NF-kB inhibitor project, cell-based, HEK-293 luciferase reporter, luminescence; inhibition, % at 3 µM; 0.21% of 62,000 active; HEK-293 NF-kB luciferase reporter; AID 465, 2006;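 active = inhibition above the mean of all tested compounds plus 3 SD, cut at about 40% in these data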;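 also: 0% = stimulated DMSO wells and 100% = 10 µM reference inhibitor 5653914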
#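 System – HEK-293 cells with stable firefly luciferase reporter driven by four HIV NF-kB elements · Doses – one dose, 3 µM · Schedule – 1 h compound pre-incubation, 16 h PMA/ionomycin at 37 °C · Technique – luminescence from luciferase substrate reagent · Measure – percent inhibition normalized per plate to DMSO and reference-inhibitor controls · Replicates – tested once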
# D1 allo mod = D1 CRE-luciferase signal change, two-sided – cell-based, HEK293 D1, dopamine EC30, D1 allosteric modulator project, primary screen; dopamine EC30 potentiation; actives deviate in either direction; B-score at 10 µM; 5.9% of 58,000 active; AID 641, 2007;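 active = luminescence count or its row- and column-corrected plate score outside the 99.7% band of the plate's sample wells, on either side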
# * hit, by the source's call; i = inactive; x = no result shown.
SMILES,M1 antag,BAP1 inh,DAT uptake mod,M1 ag,HEK293 NFkB inh,D1 allo mod
Cc1cc(C)c2c(n1)sc1c(N3CCOCC3)ncnc12,0.32,i,x,-0.85,9,2.8*
COc1ccc(-c2[nH]ncc2Oc2ccccc2OC)c(O)c1,x,i,0.94,x,28,-0.39
CCCCCCc1ccc(C(=O)Nc2cc3cc([N+](=O)[O-])ccc3oc2=O)cc1,x,i,x,x,x,x
COC(=O)C1CCN(C(=O)C(C)Oc2ccc(Cl)cc2Cl)CC1 (stereo not given),1.2*,i,0.42,-0.15,17,0.71
CCCC(O)(c1ccc(Cl)cc1)C(CN1CCOCC1)c1ccccc1 (stereo not given),x,x,-2.8*,x,x,x
C=CCc1ccc(OCC(O)CN2CCCCC2)c(OC)c1 (stereo not given),0.57,i,0.32,0.8,9,x
CCCCCC(=O)N1CC2(CC(c3cccc(NC(=O)COc4ccc(Cl)cc4)c3)=NO2)C[C@@H]1C(N)=O (stereo not given in full),x,x,3.1*,x,x,x
Cc1sc2nc(C(C)Nc3ccccc3N3CCOCC3)[nH]c(=O)c2c1C (stereo not given),-0.037,x,-7.5*,-0.41,11,0.43
O=C(NCCCn1ccnc1)c1ccc(S(=O)(=O)N2CCCCCC2)cc1,x,x,3.1*,x,x,x
CCOc1ccccc1N1CCN(Cc2cccc(OC)c2O)CC1,-0.28,i,0.86,-0.088,-3,-3.7*
CCc1ccc(NC(=O)CSc2nnc(COc3ccc4c(c3)CCCC4)o2)cc1,x,x,-0.15,x,x,x
CN(C)c1nc(N)nc(-c2cccnc2)n1,-0.67,i,-0.018,-0.017,10,4.6*
O=S1(=O)C=C(Sc2nnc(-c3ccccc3)o2)c2ccccc21,0.36,i,x,-0.23,12,-2.9*
COc1ccc2[nH]c3nc(SC(C)C)nnc3c2c1,-0.88,i,x,-0.86,-35,-4*
O=c1c2ccccc2nc2c3ccccc3c(N3CCOCC3)nn12,-1.2,i,x,2.8*,-5,-0.17
COc1cc(NC(=O)c2ccnnc2)cc(C(=O)Nc2cccc(C(F)(F)F)c2)c1,x,x,3.3*,x,x,x
Cn1c(=O)[nH]c(=O)c2c1nc(SCC(=O)Nc1ccccc1)n2Cc1ccccc1,0.31,i,0.28,-0.5,-8,3.7
Cc1c(Cl)c([N+](=O)[O-])nn1CC(=O)Nc1cc(Oc2ccccc2)cc(Oc2cccnc2)c1,x,i,x,x,x,x
Cc1ccc(OCCN2CCN(C(=O)CCC(=O)Nc3nnc(C)s3)CC2)cc1,-0.77,i,1.7,-1.1,4,-0.63
COC(=O)c1ccc(CSc2nc3ccccc3c(=O)n2-c2ccc(OC)c(OC)c2)o1,-0.00055,i,3.5*,0.39,10,-0.2
O=C(CSc1nnc(-c2ccc(Cl)s2)o1)N1CCCc2ccccc21,x,i,1.3,x,4,-2.7*
CCn1cc(C(=O)NCc2ccc3c(c2)OCO3)c(=O)c2ccc(C)nc21,0.088,i,x,-0.083,10,4.3*
O=C(Nc1ccc2c(c1)CCC2)c1ccc(Br)o1,x,x,2.2*,x,x,x
CCCCOc1ccc(OC(=O)c2cncc(Br)c2)cc1,x,i,x,x,x,x
CCOC(=O)c1[nH]c2ccccc2c1NC(=O)C1CCCC1,-0.19,i,-0.37,0.13,16,6.9*
COc1ccc2oc(=Nc3ccccc3)c(C(=O)NC(C)=O)cc2c1,x,i,x,x,x,x
CCCOc1cccc(C2C3=C(CC(C)(C)CC3=O)Nc3ccccc3N2C(C)=O)c1 (stereo not given),x,i,x,x,x,x
COc1ccc(C2(C(=O)NC(C)C)CCCC2)cc1OC,-0.2,i,-0.2,0.89,13,0.26
